{"source": "ChEMBL document CHEMBL3525963", "about": "“Tissue distribution and elimination of [14C]apixaban in rats” (Drug Metab Dispos, 2011)", "details_in_all_cases": "in vivo", "key": {"Rattus norvegicus [1]": {"tested_on": "Rattus norvegicus", "test": "Biodistribution in pregnant Sprague-Dawley rat pituitary gland at 5 mg/kg, po administered as single dose measured after 0.5 hrs", "type": "ADME, organism-based", "design": "dose 5 mg/kg, dosed compound name [14C]-apixaban, route oral"}, "[2]": {"test": "Drug excretion in Sprague-Dawley rat feces at 30 mg/kg, po administered as single dose after 0 to 168 hrs"}, "Muscle tissue": {"tested_on": "Muscle tissue", "test": "Biodistribution in female Sprague-Dawley rat muscle at 5 mg/kg, po administered as single dose measured after 1 hr", "type": "ADME, organism-based", "design": "dose 5 mg/kg, dosed compound name [14C]-apixaban, route oral", "procedure,_shortened": "(§1)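 [¹⁴C]Apixaban given by oral gavage at 5 mg/kg (100 μCi/kg) in 0.5% Tween 80 in Labrafil (1.0 mg/mL dosing solution) to rats fasted overnight through 4 h post-dose. One rat per time point; carcass frozen in hexane/dry ice. Quantitative whole-body autoradiography used 40 µm sagittal sections and a phosphor imaging plate calibrated with [¹⁴C]glucose standards (0.001–6.5 μCi/g). Read-out in µg eq apixaban/g; LLOQ 0.037 μg eq/g.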"}, "Spleen [3]": {"tested_on": "Spleen", "test": "Biodistribution in pregnant Sprague-Dawley rat spleen at 5 mg/kg, po administered as single dose measured after 48 hrs", "type": "ADME, organism-based", "design": "dose 5 mg/kg, dosed compound name [14C]-apixaban, route oral", "procedure,_shortened": "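Pregnant SD rats (270-319 g) were fasted overnight and given one oral gavage of 5 mg/kg (100 μCi/kg) in 0.5% Tween 80 in Labrafil. One rat was euthanized per time point (0.5, 1, 4, 8, 24, 48 h) and the carcass frozen. 40 µm sagittal sections were phosphor-imaged against [14C]glucose standards and results reported as µg eq/g; LLOQ 0.037 µg eq/g.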"}, "[4]": {"test": "Cmax in lactating Sprague-Dawley rat milk at 5 mg/kg, po administered as single dose", "type": "ADME, organism-based", "design": "dose 5 mg/kg, dosed compound name [14C]-apixaban, route oral", "procedure,_shortened": "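Lactating SD rats received a single oral gavage of 5 mg/kg (108 μCi/kg) in 0.5% Tween 80/Labrafil. Three rats were sampled per time point at 0.5-24 h. Oxytocin was given sc 15 min before milking under anesthesia. Milk, blood and plasma were counted in duplicate by liquid scintillation for 10 min and expressed as apixaban equivalents.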"}, "Rattus norvegicus [5]": {"tested_on": "Rattus norvegicus", "test": "Biodistribution in pregnant Sprague-Dawley rat salivary gland at 5 mg/kg, po administered as single dose measured after 1 hr", "type": "ADME, organism-based", "design": "dose 5 mg/kg, dosed compound name [14C]-apixaban, route oral"}, "Rattus norvegicus [6]": {"tested_on": "Rattus norvegicus", "test": "Biodistribution in male Sprague-Dawley rat brown fat at 5 mg/kg, po administered as single dose measured after 4 hrs", "type": "ADME, organism-based, Brown adipose tissue", "design": "dose 5 mg/kg, dosed compound name [14C]-apixaban, route oral", "procedure,_shortened": "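Fasted male rats, 225-252 g, received [14C]apixaban by single oral gavage at 100 μCi/kg in 0.5% Tween 80/Labrafil. One rat was killed per time point and the carcass frozen. Tissue radioactivity was quantified by QWBA (40 µm sagittal sections, phosphor plate, [14C]glucose calibration) as µg eq apixaban/g, with LLOQ 0.037 μg eq/g.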"}, "Adrenal gland": {"tested_on": "Adrenal gland", "test": "Biodistribution in pregnant Sprague-Dawley rat adrenal gland at 5 mg/kg, po administered as single dose measured after 4 hrs", "type": "ADME, organism-based", "design": "dose 5 mg/kg, dosed compound name [14C]-apixaban, route oral", "procedure,_shortened": "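Fasted pregnant SD rats (n=6, 270-319 g) each received one oral gavage dose of [14C]apixaban, 5 mg/kg (100 μCi/kg), in 0.5% Tween 80/Labrafil. One rat was killed at each of 0.5, 1, 4, 8, 24 and 48 h. Carcasses were frozen in hexane/dry ice, cut into 40 µm sagittal sections, exposed to phosphor plates and quantified against [14C]glucose standards as µg eq/g. LLOQ was 0.037 µg eq/g.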"}, "Thymus [7]": {"tested_on": "Thymus", "test": "Biodistribution in male Sprague-Dawley rat thymus at 5 mg/kg, po administered as single dose measured after 4 hrs", "type": "ADME, organism-based", "design": "dose 5 mg/kg, dosed compound name [14C]-apixaban, route oral"}, "Rattus norvegicus [8]": {"tested_on": "Rattus norvegicus", "test": "Biodistribution in fetal blood of pregnant Sprague-Dawley rat at 5 mg/kg, po administered as single dose measured after 1 hr", "type": "ADME, organism-based", "design": "dose 5 mg/kg, dosed compound name [14C]-apixaban, route oral", "procedure,_shortened": "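Pregnant rats, 270-319 g and fasted overnight, received [14C]apixaban by oral gavage at 100 μCi/kg in 0.5% Tween 80/Labrafil. One dam per time point was euthanized and frozen in hexane/dry ice. Fetal tissue radioactivity was measured by QWBA on 40 µm sagittal sections calibrated with [14C]glucose standards. Values are in µg eq/g, with LLOQ 0.037 μg eq/g.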"}, "Rattus norvegicus [9]": {"tested_on": "Rattus norvegicus", "test": "Biodistribution in male Sprague-Dawley rat pituitary gland at 5 mg/kg, po administered as single dose measured after 4 hrs", "type": "ADME, organism-based", "design": "dose 5 mg/kg, dosed compound name [14C]-apixaban, route oral"}, "Lung": {"tested_on": "Lung", "test": "Biodistribution in female Sprague-Dawley rat lung at 5 mg/kg, po administered as single dose measured after 72 hrs", "type": "ADME, organism-based", "design": "dose 5 mg/kg, dosed compound name [14C]-apixaban, route oral", "procedure,_shortened": "(§2)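 Quantitative whole-body autoradiography was run after a single 5 mg/kg (100 μCi/kg) oral gavage to fasted female or pregnant SD rats, one rat per time point. Carcasses were frozen in hexane/dry ice, and 40 µm sagittal sections were dried at −20°C for at least 48 h. Sections were exposed to a phosphor plate alongside [14C]glucose standards (0.001–6.5 µCi/g). Results are µg eq/g, with LLOQ 0.037 µg eq/g.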"}, "Spleen [10]": {"tested_on": "Spleen", "test": "Biodistribution in male Sprague-Dawley rat spleen at 5 mg/kg, po administered as single dose measured after 8 hrs", "type": "ADME, organism-based", "design": "dose 5 mg/kg, dosed compound name [14C]-apixaban, route oral", "procedure,_shortened": "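Fasted male SD rats (225-252 g) each received one oral gavage dose of [14C]apixaban, 5 mg/kg (100 μCi/kg), in 0.5% Tween 80/Labrafil vehicle. One rat was killed per time point, from 0.5 to 168 h. Frozen carcasses were cut into 40 µm sagittal whole-body sections and read by QWBA phosphor imaging against [14C]glucose calibrants. Results are in µg apixaban eq/g; BLQ <0.037 µg eq/g.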"}, "Rattus norvegicus [11]": {"tested_on": "Rattus norvegicus", "test": "Biodistribution in male Sprague-Dawley rat pituitary gland at 5 mg/kg, po administered as single dose measured after 1 hr", "type": "ADME, organism-based", "design": "dose 5 mg/kg, dosed compound name [14C]-apixaban, route oral"}, "Rattus norvegicus [12]": {"tested_on": "Rattus norvegicus", "test": "Biodistribution in female Sprague-Dawley rat brown fat at 5 mg/kg, po administered as single dose measured after 24 hrs", "type": "ADME, organism-based, Brown adipose tissue", "design": "dose 5 mg/kg, dosed compound name [14C]-apixaban, route oral", "procedure,_shortened": "as §2"}, "Blood [13]": {"tested_on": "Blood", "test": "Biodistribution in male Sprague-Dawley rat blood at 5 mg/kg, po administered as single dose measured after 8 hrs", "type": "ADME, organism-based", "design": "dose 5 mg/kg, dosed compound name [14C]-apixaban, route oral", "procedure,_shortened": "as §1"}, "Rattus norvegicus [14]": {"tested_on": "Rattus norvegicus", "test": "Biodistribution in male Sprague-Dawley rat kidney cortex at 5 mg/kg, po administered as single dose measured after 8 hrs", "type": "ADME, organism-based", "design": "dose 5 mg/kg, dosed compound name [14C]-apixaban, route oral"}, "Thymus [15]": {"tested_on": "Thymus", "test": "Biodistribution in female Sprague-Dawley rat thymus at 5 mg/kg, po administered as single dose measured after 72 hrs", "type": "ADME, organism-based", "design": "dose 5 mg/kg, dosed compound name [14C]-apixaban, route oral", "procedure,_shortened": "as §2"}, "Pancreas": {"tested_on": "Pancreas", "test": "Biodistribution in pregnant Sprague-Dawley rat pancreas at 5 mg/kg, po administered as single dose measured after 0.5 hrs", "type": "ADME, organism-based", "design": "dose 5 mg/kg, dosed compound name [14C]-apixaban, route oral"}, "Blood [16]": {"tested_on": "Blood", "test": "Biodistribution in male Sprague-Dawley rat blood at 5 mg/kg, po administered as single dose measured after 0.5 hrs", "type": "ADME, organism-based", "design": "dose 5 mg/kg, dosed compound name [14C]-apixaban, route oral", "procedure,_shortened": "as §1"}, "Rattus norvegicus [17]": {"tested_on": "Rattus norvegicus", "test": "Biodistribution in male Sprague-Dawley rat salivary gland at 5 mg/kg, po administered as single dose measured after 4 hrs", "type": "ADME, organism-based", "design": "dose 5 mg/kg, dosed compound name [14C]-apixaban, route oral"}, "Liver": {"tested_on": "Liver", "test": "Biodistribution in female Sprague-Dawley rat liver at 5 mg/kg, po administered as single dose measured after 4 hrs", "type": "ADME, organism-based", "design": "dose 5 mg/kg, dosed compound name [14C]-apixaban, route oral", "procedure,_shortened": "as §2"}, "Blood [18]": {"tested_on": "Blood", "test": "AUC (0 to t) in female Sprague-Dawley rat blood at 5 mg/kg, po administered as single dose", "type": "ADME, organism-based", "design": "dose 5 mg/kg, dosed compound name [14C]-apixaban, route oral"}, "Rattus norvegicus [19]": {"tested_on": "Rattus norvegicus", "test": "Biodistribution in female Sprague-Dawley rat kidney cortex at 5 mg/kg, po administered as single dose measured after 72 hrs", "type": "ADME, organism-based", "design": "dose 5 mg/kg, dosed compound name [14C]-apixaban, route oral", "procedure,_shortened": "as §2"}, "Rattus norvegicus [20]": {"tested_on": "Rattus norvegicus", "test": "Biodistribution in fetal kidney of pregnant Sprague-Dawley rat at 5 mg/kg, po administered as single dose measured after 24 hrs", "type": "ADME, organism-based", "design": "dose 5 mg/kg, dosed compound name [14C]-apixaban, route oral", "procedure,_shortened": "as §2"}}}
{"smiles": "COc1ccc(-n2nc(C(N)=O)c3c2C(=O)N(c2ccc(N4CCCC[14C]4=O)cc2)CC3)cc1", "values": [{"measurement": "Radiolabel recovery", "setting": "Rattus norvegicus [1]", "result": 0.72, "unit": "ugequiv/g"}, {"measurement": "Radiolabel recovery", "setting": "[2]", "result": 74, "unit": "%"}, {"measurement": "Radiolabel recovery", "setting": "Muscle tissue", "result": 0.27, "unit": "ugequiv/g"}, {"measurement": "Radiolabel recovery", "setting": "Spleen [3]", "result": "Not detected assumed BLQ"}, {"measurement": "Cmax", "setting": "[4]", "result": 8920, "unit": "ngequiv/g"}, {"measurement": "Radiolabel recovery", "setting": "Rattus norvegicus [5]", "result": 0.95, "unit": "ugequiv/g"}, {"measurement": "Radiolabel recovery", "setting": "Rattus norvegicus [6]", "result": 0.53, "unit": "ugequiv/g"}, {"measurement": "Radiolabel recovery", "setting": "Adrenal gland", "result": 2.3, "unit": "ugequiv/g"}, {"measurement": "Radiolabel recovery", "setting": "Thymus [7]", "result": 0.23, "unit": "ugequiv/g"}, {"measurement": "Radiolabel recovery", "setting": "Rattus norvegicus [8]", "result": 0.31, "unit": "ugequiv/g"}, {"measurement": "Radiolabel recovery", "setting": "Rattus norvegicus [9]", "result": 0.37, "unit": "ugequiv/g"}, {"measurement": "Radiolabel recovery", "setting": "Lung", "result": "Not sampled as not visualised in autoradiograph"}, {"measurement": "Radiolabel recovery", "setting": "Spleen [10]", "result": 0.09, "unit": "ugequiv/g"}, {"measurement": "Radiolabel recovery", "setting": "Rattus norvegicus [11]", "result": 0.59, "unit": "ugequiv/g"}, {"measurement": "Radiolabel recovery", "setting": "Rattus norvegicus [12]", "result": "Not detected assumed BLQ"}, {"measurement": "Radiolabel recovery", "setting": "Blood [13]", "result": 0.08, "unit": "ugequiv/g"}, {"measurement": "Radiolabel recovery", "setting": "Rattus norvegicus [14]", "result": 0.88, "unit": "ugequiv/g"}, {"measurement": "Radiolabel recovery", "setting": "Thymus [15]", "result": "Not detected assumed BLQ"}, {"measurement": "Radiolabel recovery", "setting": "Pancreas", "result": 0.89, "unit": "ugequiv/g"}, {"measurement": "Radiolabel recovery", "setting": "Blood [16]", "result": 0.42, "unit": "ugequiv/g"}, {"measurement": "Radiolabel recovery", "setting": "Rattus norvegicus [17]", "result": 0.54, "unit": "ugequiv/g"}, {"measurement": "Radiolabel recovery", "setting": "Liver", "result": 3.98, "unit": "ugequiv/g"}, {"measurement": "AUCt", "setting": "Blood [18]", "result": 3110, "unit": "ngequiv.hr/g"}, {"measurement": "Radiolabel recovery", "setting": "Rattus norvegicus [19]", "result": "Not detected assumed BLQ"}, {"measurement": "Radiolabel recovery", "setting": "Rattus norvegicus [20]", "result": "Not sampled as not visualised in autoradiograph"}]}
